In PubChem BioAssay AID602189 (Broad Institute, 2012):
Inconclusive results are not listed. Active and inactive are the calls of the source.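 How the source made its calls: active means signal drop in every repeat run, with half-maximal concentration at most twice the top valid concentration; inconclusive means the separate test runs give conflicting calls; inactive means inactive in every test run.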

tested on: C. albicans CaCi-17 growth, Alamar Blue fluorescence, 48 h; assay: fluconazole-resistant Candida albicans growth inhibitors – clinical isolate, Alamar Blue, dry powder, confirmation (AID 602189); details: not given
Summary of the method: (§1)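 Assay system: fluconazole-resistant clinical isolate CaCi-17, whole fungal cells; medium: MOPS-buffered RPMI 1640 with uridine and glucose; times: 48 h at 37 °C, unshaken; technique: Alamar Blue fluorescence, 1:40 in PBS, read after 2 h; read-out: growth inhibition, shown by reduced Alamar Blue fluorescence; control set: amphotericin B at 10 µM as positive control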

| Compound | AC50 [µM] |
| --- | --- |
| O=C(Nc1nnc(-c2ccc3c(c2)CCCC3)o1)c1ccc(Cl)cc1Cl | 17.3 |
| O=C(NNC(=S)Nc1ccc(Cl)c(Cl)c1)c1ccccn1 | 1.86 |
| Oc1c(CN2CCc3ccccc3C2)cc(Cl)c2cccnc12 | 5.46 |
| O=C(Nc1nc(-c2ccccn2)cs1)c1ccc(Br)s1 | 4.94 |
| C/C(=N\NC(=O)c1cc2ccccc2cc1O)c1ccccn1 | 5.54 |
| O=C(Nc1nnc(-c2ccc3c(c2)CCCC3)o1)c1ccccc1 | 25.9 |
| O=C(Oc1c(Cl)cc(Cl)c2cccnc12)c1ccco1 | 1.5 |
| O=C(Nc1nc(-c2ccccn2)cs1)c1ccc(Cl)s1 | 10.5 |
| Oc1c(C(c2ccc(Cl)cc2)N2CCCC2)ccc2cccnc12 (stereo not drawn) | 8.73 |
| Oc1c(C(c2ccccc2Cl)N2CCCCC2)ccc2cccnc12 (stereo not drawn) | 11.7 |
| CN1CCN(C(c2ccc(C(F)(F)F)cc2)c2ccc3cccnc3c2O)CC1 (stereo not drawn) | 7.72 |

tested on: not listed separately; assay: as above; details: C. albicans CaCi-17 growth, Alamar Blue fluorescence, 48 h; at 26 µM (top of the series)
Summary of the method: as §1

| Compound | activity change, negative = inhibition |
| --- | --- |
| CCOC(=O)N1C(=O)C2(CCCCC2)N(c2ccc(C)cc2)C1=S | -10.2% (inactive) |
| O=C(Nc1nc(-c2ccccc2)cs1)c1ccc(Br)s1 | -6.92% (inactive) |
| NC(=O)c1cccc(C(=O)Nc2nc(-c3ccc4c(c3)CCCC4)cs2)c1 | 21.1% (inactive) |
| O=C(Nc1nc(-c2ccc3c(c2)CCCC3)cs1)c1ccccc1 | -2.83% (inactive) |
| Cc1ccc(C(=O)Nc2nnc(-c3ccccc3)o2)cc1C | -7.38% (inactive) |
| O=C(Nc1nc(-c2ccccn2)cs1)c1ccccc1 | 57.1% (inactive) |
| C=CCNC(=S)N/N=C(\C)c1ccccn1 | -32.2% (inactive) |
